Assay outcomes: PubChem, Columbia University Molecular Screening Center
Many of the other results were omitted from the sample, so hits are more common in it than they were.
Insulin prom act: TRM-6 insulin promoter activation; TRM-6 cells (human fetal islet line), insulin promoter eGFP reporter, imaging; plate-scaled: unstimulated 0, stimulated control 100; activation, % at 2 µM; 130,000 compounds, 0.81% hits;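 active means activation at 2 µM above a set limit, confirmed on inspection of the cell images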;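 further: share of cells whose green reporter signal exceeds an intensity cutoff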
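test system = TRM-6 insulin promoter–eGFP reporter cells | benchmarks = stimulated versus unstimulated wells as plate controls | read-out basis = percent cells above green-intensity threshold, converted to percent activation versus plate controls | detection = fixed-cell fluorescence microscopy, eGFP plus Hoechst | incubation = tamoxifen pre-incubation 15 h overnight, then compound exposure 48 h at 37 °C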
* = called active by the depositor.

SMILES	Insulin prom act
CCc1cccc(C)c1NC(=S)NCc1cccn1C	0
Cc1ccc(N2NC(C)(c3cccs3)NC2=S)cc1 (stereo unspecified)	0
CCOC(=O)c1ccc(NC(=O)COc2ccc(-n3cnnn3)cc2)cc1	3
Cc1nnc(SCC(=O)NCc2ccco2)n1Cc1ccccc1	7
CC1=C(C(=O)OC(C)C)[C@@H](c2ccc(C)o2)NC(=O)N1	-7
Cc1nn(Cc2c(F)c(F)c(F)c(F)c2F)c(C)c1NC(=O)c1c([N+](=O)[O-])c(C)nn1C	-10
Cc1ccc2cc(CN(CCO)Cc3nnnn3Cc3ccc(F)cc3)c(=O)[nH]c2c1	140*
COC(=O)c1ccc(Oc2coc3cc(OCc4ccc([N+](=O)[O-])cc4)ccc3c2=O)cc1	3
COc1ccc(Nc2nc(-c3cccs3)cs2)cc1	6
CC1(c2ccccc2)NC(=O)N(CC(=O)Nc2cccc(C#N)c2)C1=O (stereo unspecified)	4
Cc1ccc(C)c(CN2C(=O)C3CCCN3c3ccc(S(=O)(=O)N4CCOCC4)cc32)c1 (stereo unspecified)	3
Cn1c(CCNC(=O)c2ccccc2F)nnc1SCc1nc2ccccc2c(=O)[nH]1	-6
COc1ccc(N/C(=C(/C(Cl)=C(Cl)Cl)[N+](=O)[O-])n2nnc3ccccc32)cc1OC	10
CC(=O)c1cccc(N(CC(=O)Nc2ccc(F)cc2)S(C)(=O)=O)c1	3
O=C(CN1C(=O)S/C(=C/c2cccnc2)C1=O)N1CCOCC1	-71
CCn1c(SCC(=O)Nc2ccc(S(=O)(=O)Nc3ccccn3)cc2)nnc1-c1ccncc1	569*
O=S(=O)(c1cccc(S(=O)(=O)N2CCC(Cc3ccccc3)CC2)c1)N1CCOCC1	3
N#C/C(=C\c1sc(N2CCOCC2)nc1-c1ccccc1)C(=O)Nc1cccc2ccccc12	223*
CCOC(=O)CNC(=O)CSc1ncnc2c1cnn2Cc1ccccc1	-10
Cc1ccc(N2C(=O)CSC2c2ccccn2)cc1Cl (stereo unspecified)	-5
COC(=O)c1cc(OC)c(OC)cc1NC(=S)N1CCCC(CO)C1 (stereo unspecified)	-8
COc1cc(C(=O)NC2CCN(Cc3nnnn3Cc3ccc(F)cc3)CC2)cc(OC)c1OC	515*
O=P(OC1CCCCC1)(OC1CCCCC1)C(O)c1ccccc1 (stereo unspecified)	104*
Clc1cccc2c1Sc1ccccc1CC2N1CCNCC1 (stereo unspecified)	3
CCOc1ccc(N2C(=O)CC(SCC(=O)O)C2=O)cc1 (stereo unspecified)	7
SMILES	Insulin prom act
CC1C2=C(CC(C)(C)CC2=O)NC2=C1C(=O)CC(C)(C)C2	-5
CC(C(=O)Nc1cccc(Br)c1)c1ccc([N+](=O)[O-])cc1 (stereo unspecified)	-7
CC(C)(C)NC(=O)CN(Cc1cccs1)C(=O)CCC(=O)Nc1nccs1	117
CCc1ccc(C(C(=O)NCCOC)N(C(=O)Cn2nnc3ccccc32)c2cccnc2)cc1 (stereo unspecified)	450*
CN(C)c1cccc(C(=O)OCC(=O)Nc2ccccc2Cl)c1	-75
CCCn1c(=O)c2c(nc3n2CCS3)n(C)c1=O	128
COc1cc2c(cc1OC)CN(c1nc(-c3cccnc3)nc3ccccc13)CC2	0
Cc1ccc(N2C(=O)c3ccc(N)cc3C2=O)cc1C	0
COc1ccc(S(=O)(=O)N(C)CC(=O)N2CCCCC2)cc1Cl	233
COc1cc(-c2nnc(SC(C)C(=O)Nc3c(C)n(C)n(-c4ccccc4)c3=O)o2)cc(OC)c1OC (stereo unspecified)	0
COc1cccc(N2CCN(C3CC(=O)N(c4cccc(Cl)c4)C3=O)CC2)c1 (stereo unspecified)	-4
COC(=O)c1ccc(-c2ccco2)n1Cc1nc(-c2ccc(OC)c(OC)c2)oc1C	0
CC(=O)c1cn(CC(=O)Nc2ccc(C)cc2)c2ccccc12	7
CCCNC(=O)CN(CCc1ccccc1)S(C)(=O)=O	93*
CCCn1c(CN2CCCCC2CC)nc2c1c(=O)n(C)c(=O)n2C (stereo unspecified)	600*
O=C(COC(=O)c1n[nH]c2ccccc12)NC(=O)NC12CC3CC(CC(C3)C1)C2	-9
Cc1cc2c(cc1C)NC(CC(=O)NCc1ccccc1)C(=O)N2 (stereo unspecified)	106
O=C(Nc1ccccc1C(=O)NCC1CCCO1)c1ccc(Cl)cc1Cl (stereo unspecified)	-6
Cc1ccccc1-c1noc(-c2cccs2)n1	-80
CCS(=O)(=O)CCSC(=N)N	-9
CC(C)c1ccc(OCc2ccc(C(=O)N3CCN(c4ccccn4)CC3)cc2)cc1	9
N#CC1=C(N)C2=C(N3CCCCC3)CCCC2C1(C#N)C#N (stereo unspecified)	-6
Cc1ccc2nc(/C(C#N)=C\c3ccc(Oc4ccc([N+](=O)[O-])cn4)cc3)[nH]c2c1	-4
CCC(=O)Nc1ccc(Cl)c(NC(=O)c2ccc(Br)o2)c1	334
